In ChEMBL document CHEMBL1123002, “Resolution of 5,6-dihydroxy-2-(N,N-di-n-propylamino)tetralin in relation to the structural and stereochemical requirements for centrally acting dopamine agonists” (J Med Chem, 1985):

Key:
[1] = target: Dopamine receptor; experiment: Inhibitory activity against [3H]NPA binding (0.45) to dopamine receptor in striata of female wistar rats; assay type: protein assay
Procedure, shortened: (§1)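 Rat striatal membranes prepared in 15 mM Tris-HCl with 1 mM EDTA and 0.01% ascorbate, pH 7.5, washed by repeated 35000g spins. Incubated in triplicate for 30 min at 25 °C with 0.46 nM [³H]NPA and competitor over 10⁻¹¹–10⁻⁵ M. Nonspecific binding defined with 10⁻⁶ M (+)-butaclamol. Bound label collected on GF/B filters and counted by scintillation. IC50 from log-probit analysis of at least three determinations.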

[2] = system: Rattus norvegicus; experiment: In vivo dopaminergic activity was assessed by measuring the decrease of DA metabolite (HVA) levels in rat brain at dose 0.25 umol/kg; assay type: functional; design: scale not given: the % may be the effect or the level left
Procedure, shortened: (§2)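 Female Wistar-derived rats (160–220 g) given drug ip in saline with 0.1% sodium bisulfite. Killed by decapitation 40 min later. Striata dissected, frozen on dry ice, stored at -80 °C, then homogenized in 0.1 M perchloric acid and centrifuged. DA, HVA and DOPAC in the supernatant measured by Sephadex G10 cleanup and reverse-phase HPLC with amperometric detection, compared against controls.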

[3] = system: Rattus norvegicus; experiment: In vivo dopaminergic activity was assessed by measuring the decrease of DA metabolite (HVA) levels in rat brain at dose 0.5 umol/kg; assay type: functional; design: scale not given: the % may be the effect or the level left; procedure, shortened: as §2
[4] = system: Rattus norvegicus; experiment: In vivo dopaminergic activity was assessed by measuring the decrease of DA […] levels in rat brain at dose 0.25 umol/kg; assay type: functional; design: scale not given: the % may be the effect or the level left; procedure, shortened: as §2
[5] = system: Rattus norvegicus; experiment: In vivo dopaminergic activity was assessed by measuring the decrease of DA […] levels in rat brain at dose 0.5 umol/kg; assay type: functional; design: scale not given: the % may be the effect or the level left; procedure, shortened: as §2
[6] = system: Rattus norvegicus; experiment: In vivo dopaminergic activity was assessed by measuring the decrease of DA metabolite (DOPAC) levels in rat brain at dose 0.25 umol/kg; assay type: functional; design: scale not given: the % may be the effect or the level left; procedure, shortened: as §2
[7] = system: Rattus norvegicus; experiment: In vivo dopaminergic activity was assessed by measuring the decrease of DA metabolite (DOPAC) levels in rat brain at dose 0.5 umol/kg; assay type: functional; design: scale not given: the % may be the effect or the level left; procedure, shortened: as §2
[8] = system: Rattus norvegicus; experiment: In vivo dopaminergic activity was assessed by scoring stereotyped behavior in rats at dose 0.25 umol/kg; assay type: functional
Procedure, shortened: (§3)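 Rats dosed ip with drug in saline containing 0.1% sodium bisulfite. Stereotyped behaviour scored over 30 min after injection by a published rating method.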

[9] = system: Rattus norvegicus; experiment: In vivo dopaminergic activity was assessed by scoring stereotyped behavior in rats at dose 0.5 umol/kg; assay type: functional; procedure, shortened: as §3
[10] = system: Rattus norvegicus; experiment: In vivo dopaminergic activity was assessed by measuring the decrease of DA metabolite (HVA) levels in rat brain at dose 10 umol/kg; assay type: functional; design: scale not given: the % may be the effect or the level left; procedure, shortened: as §2
[11] = system: Rattus norvegicus; experiment: In vivo dopaminergic activity was assessed by measuring the decrease of DA metabolite (HVA) levels in rat brain at dose 5 umol/kg; assay type: functional; design: scale not given: the % may be the effect or the level left; procedure, shortened: as §2
[12] = system: Rattus norvegicus; experiment: In vivo dopaminergic activity was assessed by measuring the decrease of DA metabolite (DOPAC) levels in rat brain at dose 10 umol/kg; assay type: functional; design: scale not given: the % may be the effect or the level left; procedure, shortened: as §2
[13] = system: Rattus norvegicus; experiment: In vivo dopaminergic activity was assessed by measuring the decrease of DA metabolite (DOPAC) levels in rat brain at dose 5 umol/kg; assay type: functional; design: scale not given: the % may be the effect or the level left; procedure, shortened: as §2
[14] = system: Rattus norvegicus; experiment: In vivo dopaminergic activity was assessed by measuring the decrease of DA […] levels in rat brain at dose 10 umol/kg; assay type: functional; design: scale not given: the % may be the effect or the level left; procedure, shortened: as §2
[15] = system: Rattus norvegicus; experiment: In vivo dopaminergic activity was assessed by measuring the decrease of DA […] levels in rat brain at dose 5 umol/kg; assay type: functional; design: scale not given: the % may be the effect or the level left; procedure, shortened: as §2
[16] = system: Rattus norvegicus; experiment: In vivo dopaminergic activity was assessed by scoring stereotyped behavior in rats at dose 10 umol/kg; assay type: functional; procedure, shortened: as §3
[17] = system: Rattus norvegicus; experiment: In vivo dopaminergic activity was assessed by scoring stereotyped behavior in rats at dose 5 umol/kg; assay type: functional; procedure, shortened: as §3
[18] = target: Dopamine receptor; experiment: Inhibitory activity against [3H]NPA binding (0.45) to dopamine receptors in striata of female wistar rats; assay type: protein assay; procedure, shortened: as §1

Compound | IC50 [1] | Control [2] | Control [3] | Control [4] | Control [5] | Control [6] | Control [7] | Stereotypy score [8] | Stereotypy score [9] | Control [10] | Control [11] | Control [12] | Control [13] | Control [14] | Control [15] | Stereotypy score [16] | Stereotypy score [17] | IC50 [18]
CCCN(CCC)C1CCc2c(ccc(O)c2O)C1 (single isomer, unassigned; (-)) | 2.5 nM | <42.5% | <42.6% | 98.4% | 114.2% | <53.7% | <58% | 4 | 4 |  |  |  |  |  |  |  |  | 
CCCN(CCC)C1CCc2c(ccc(O)c2O)C1 (single isomer, unassigned; (+)) | 400 nM |  | 86.5% |  | 109.4% |  | 93.3% |  | 0 | <41.2% | <48.6% | <60.1% | 68.9% | <125.8% | 115% | 3 | 3 | 
CCCN(CCC)C1CCc2c(ccc(O)c2O)C1 (racemic) |  | 36.2% | 47.6% | 103% | 114.9% | 61% | 58.5% |  |  |  |  |  |  |  |  |  |  | 4 nM
